The term EC50 denotes the concentration at which the effect is half-maximal. A word on the CC50: it is the concentration that lowers cell viability or growth by half.

Data on 31 molecules can be found in ChEMBL document CHEMBL2040755, “Diverse combinatorial design, synthesis and in vitro evaluation of new HEPT analogues as potential non-nucleoside HIV-1 reverse transcription inhibitors” (Eur J Med Chem, 2012).

In data set [1] the test system is Human immunodeficiency virus 1. As to the kind of experiment: Antiviral activity against HIV1 NL4-3 infected in human MT4 cells assessed as inhibition of virus-induced cytopathic effect after 5 days. Format: functional, organism-based. Particulars: Human immunodeficiency virus 1, NL4-3, MT4, 120 h. In a few lines: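 HIV-1 NL4-3 titered in MT-4 cells after acute infection. Infected cells were exposed to various concentrations of compound and grown 5 days. Protection from virus-induced cytopathic effect was read as viable cell number by tetrazolium (MTT) colorimetry, giving EC50.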
Background: Cytopathic effects are the visible damage that an infection or toxin causes in cultured cells.

Data set [2] can be described thus: Cytotoxicity against human MT4 cells after 5 days by MTT assay. Format: cell-based. In a few lines: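 Uninfected MT-4 cells exposed to various compound concentrations and allowed to proliferate 5 days. Viable cells quantified by tetrazolium-based colorimetric (MTT) method to give CC50.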
Background: Tetrazolium assays rely on reduction of a dye to a coloured formazan, in cell work by metabolically active cells.

A short description of data set [3]: Selectivity index, ratio of CC50 for human MT4 cells to EC50 for HIV1 NL4-3. Conditions: read-out: Ratio CC50/EC50. The data set is classed as toxicity, cell-based. The procedure, abridged:
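SI taken as CC50 in uninfected MT-4 cells over EC50 against HIV-1 NL4-3. Both came from parallel 5-day MTT viability read-outs, in mock-infected and in infected cells exposed to various compound concentrations.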

The test system of data set [4] is Human immunodeficiency virus 1. Briefly: Ratio of HEPT EC50 to compound EC50 for HIV1 NL4-3. The data set is classed as functional.

≈ marks a conversion by molar mass, not a printed value.

In the case of `C[Si](C)(C)CCOCn1c(Sc2ccccc2)cc(=O)[nH]c1=O`, the EC50 in data set [1] was over 71 µM. In data set [2], the CC50 at 120 h was over 25 µg/mL.

On to `C[Si](C)(C)CCOCn1c(Sc2cccc(N)c2)cc(=O)[nH]c1=O`, for which the EC50 in data set [1] is over 68 µM. For the same molecule, in data set [2], the CC50 at 120 h is over 25 µg/mL.

Turning to `C[Si](C)(C)CCOCn1c(Sc2c(Cl)cccc2Cl)cc(=O)[nH]c1=O`, the EC50 in data set [1] was over 25.2 µM. In data set [2], this molecule showed a CC50 at 120 h of 10.6 µg/mL (≈ 25.3 µM).

For `C[Si](C)(C)CCOCn1c(Sc2cccc(Cl)c2)cc(=O)[nH]c1=O`, the EC50 in data set [1] is over 30 µM. The molecule also had a CC50 at 120 h in data set [2] of 11.6 µg/mL (≈ 30.1 µM).

As to `CCOCn1c(Sc2ccccc2)cc(=O)[nH]c1=O`, the EC50 in data set [1] was over 90 µM. Moreover, in data set [2], the CC50 at 120 h was over 25 µg/mL.

For the molecule `CCOCn1c(Sc2cccc(N)c2)cc(=O)[nH]c1=O`, the EC50 in data set [1] was over 85 µM. For the same molecule, in data set [2], the CC50 at 120 h is over 25 µg/mL.

Take `CCOCn1c(Sc2c(Cl)cccc2Cl)cc(=O)[nH]c1=O`: the EC50 in data set [1] was over 72 µM. The molecule also yielded a CC50 at 120 h in data set [2] of over 25 µg/mL.

In the case of `CCOCn1c(Sc2cccc(Cl)c2)cc(=O)[nH]c1=O`, the EC50 in data set [1] is over 80 µM. In addition, the CC50 at 120 h in data set [2] is over 25 µg/mL.

In the case of `Cc1ccc(C)c(Cn2c(Sc3ccccc3)cc(=O)[nH]c2=O)c1`, in data set [1], the EC50 is over 74 µM. In data set [2], this molecule came in with a CC50 at 120 h of over 25 µg/mL.

`Cc1ccc(C)c(Cn2c(Sc3cccc(N)c3)cc(=O)[nH]c2=O)c1`: the EC50 in data set [1] is over 71 µM. The same molecule yielded a CC50 at 120 h in data set [2] of over 25 µg/mL.

On to `Cc1ccc(C)c(Cn2c(Sc3c(Cl)cccc3Cl)cc(=O)[nH]c2=O)c1`, for which the EC50 in data set [1] was over 61 µM. Besides, in data set [2], the CC50 at 120 h is over 25 µg/mL.

Consider `Cc1ccc(C)c(Cn2c(Sc3cccc(Cl)c3)cc(=O)[nH]c2=O)c1`, for which the EC50 in data set [1] was over 67 µM. The molecule also had a CC50 at 120 h in data set [2] of over 25 µg/mL.

Take `Cc1c(Sc2cccc(N)c2)n(COCC[Si](C)(C)C)c(=O)[nH]c1=O`: the selectivity ratio in data set [3] is over 57. Also, the EC50 in data set [1] was 1.15 µM. Further, the CC50 at 120 h in data set [2] is over 25 µg/mL.

On to `Cc1c(Sc2c(Cl)cccc2Cl)n(COCC[Si](C)(C)C)c(=O)[nH]c1=O`, for which the EC50 in data set [1] is over 21.3 µM. Besides, the CC50 at 120 h in data set [2] was 9.2 µg/mL (≈ 21.2 µM).

Turning to `Cc1c(Sc2cccc(Cl)c2)n(COCC[Si](C)(C)C)c(=O)[nH]c1=O`, the concentration for a half-maximal effect (EC50) in data set [1] is over 24.9 µM. In data set [2], this molecule displayed a CC50 at 120 h of 9.9 µg/mL (≈ 24.8 µM).

`CCOCn1c(Sc2cccc(N)c2)c(C)c(=O)[nH]c1=O`: the selectivity ratio in data set [3] was over 63. The EC50 in data set [1] worked out at 1.3 µM. In data set [2], this molecule yielded a CC50 at 120 h of over 25 µg/mL.

Take `CCOCn1c(Sc2c(Cl)cccc2Cl)c(C)c(=O)[nH]c1=O`: the selectivity ratio in data set [3] was over 15. Also, the EC50 in data set [1] amounted to 4.7 µM. This molecule registered a CC50 at 120 h in data set [2] of over 25 µg/mL.

On to `CCOCn1c(Sc2cccc(Cl)c2)c(C)c(=O)[nH]c1=O`, for which, in data set [3], the selectivity ratio was over 1670. In data set [4], the “Ratio EC50” value was 67. The EC50 in data set [1] came to 0.046 µM. The molecule further showed a CC50 at 120 h in data set [2] of over 25 µg/mL.

Consider `Cc1ccc(C)c(Cn2c(Sc3ccccc3)c(C)c(=O)[nH]c2=O)c1`, for which the selectivity ratio in data set [3] was over 20. Also, the EC50 in data set [1] turned out to be 3.57 µM. This molecule gave a CC50 at 120 h in data set [2] of over 25 µg/mL.

For `Cc1ccc(C)c(Cn2c(Sc3cccc(N)c3)c(C)c(=O)[nH]c2=O)c1`, the selectivity ratio in data set [3] is over 13. The EC50 in data set [1] is 5.2 µM. For the same molecule, the CC50 at 120 h in data set [2] is over 25 µg/mL.

As to `Cc1ccc(C)c(Cn2c(Sc3c(Cl)cccc3Cl)c(C)c(=O)[nH]c2=O)c1`, the EC50 in data set [1] is over 59 µM. In data set [2], the CC50 at 120 h was over 25 µg/mL.

`Cc1ccc(C)c(Cn2c(Sc3cccc(Cl)c3)c(C)c(=O)[nH]c2=O)c1`: the selectivity ratio in data set [3] was over 40. Besides, the EC50 in data set [1] is 0.868 µM. In data set [2], this molecule gave a CC50 at 120 h of 13.6 µg/mL (≈ 35.2 µM).

Consider `CCOCn1c(Sc2ccccc2)c(C)c(=S)[nH]c1=O`, for which, in data set [3], the selectivity ratio was over 4. Besides, the EC50 in data set [1] is 1.9 µM. The molecule also yielded a CC50 at 120 h in data set [2] of 2.38 µg/mL (≈ 7.72 µM).

Take `CCOCn1c(Sc2cccc(Cl)c2)c(C)c(=S)[nH]c1=O`: the EC50 in data set [1] was over 4.96 µM. Further, the CC50 at 120 h in data set [2] is 1.7 µg/mL (≈ 4.96 µM).

Take `Cc1c(Sc2ccccc2)n(COCC[Si](C)(C)C)c(=O)[nH]c1=O`: the EC50 in data set [1] is over 27.3 µM. In data set [2], the CC50 at 120 h turned out to be 9.9 µg/mL (≈ 27.2 µM).

Take `CCOCn1c(Sc2ccccc2)c(C)c(=O)[nH]c1=O`: in data set [3], the selectivity ratio is over 1000. Besides, in data set [4], the “Ratio EC50” value is on record as 38. Moreover, the EC50 in data set [1] was 0.086 µM. Further, in data set [2], the CC50 at 120 h was over 25 µg/mL.

Turning to `Cc1c(Sc2cccc(Cl)c2)n(COCCO)c(=O)[nH]c1=O`, in data set [3], the selectivity ratio is over 60. Also, the EC50 in data set [1] turned out to be 1.2 µM. Besides, the CC50 at 120 h in data set [2] is over 25 µg/mL.

As to `O=C1Nc2ccc(Cl)cc2[C@@](C#CC2CC2)(C(F)(F)F)O1` [EFAVIRENZ], the CC50 at 120 h in data set [2] was over 1 µg/mL.

As for `Cc1c(Sc2ccccc2)n(COCCO)c(=O)[nH]c1=O` [HEPT], the selectivity ratio in data set [3] is over 25. In addition, the EC50 in data set [1] was determined as 3.28 µM. In data set [2], the CC50 at 120 h is over 25 µg/mL.

The molecule `Cc1ccnc2c1NC(=O)c1cccnc1N2C1CC1` [NEVIRAPINE] showed a CC50 at 120 h in data set [2] of over 5 µg/mL.

Take `Cc1cn([C@H]2C[C@H](N=[N+]=[N-])[C@@H](CO)O2)c(=O)[nH]c1=O` [ZIDOVUDINE]: the selectivity ratio in data set [3] was over 1000. Also, the EC50 in data set [1] is 0.004 µM. For the same molecule, the CC50 at 120 h in data set [2] is over 1 µg/mL.
